Measurements taken from ChEMBL document CHEMBL1138488, “Synthesis and biological evaluation of 3,3-difluoropyridine-2,4(1H,3H)-dione and 3-deaza-3-fluorouracil base and nucleoside derivatives” (J Med Chem, 2009).
Activity calls are given as the source filed them. No cut-off for these calls is given here.

Key:
[1] = tested on: Vesicular stomatitis virus; experiment: Antiviral activity against Vesicular stomatitis virus infected in human HeLa cells assessed as inhibition of virus-induced cytopathic effect at <=100 uM; type: functional, organism-based
[2] = tested on: Human immunodeficiency virus 1; experiment: Antiviral activity against HIV1 3B replication in human CEM cells assessed as virus-induced giant cell formation at <=100 uM after 4 days; type: functional, organism-based; conditions: CCRF-CEM
Summary of the method: (§1)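 CEM cells (~3 × 10⁵ cells/cm³) were infected with 100 CCID₅₀/mL of HIV-1(III_B) or HIV-2(ROD) and seeded into wells containing compound dilutions. After 4 days at 37 °C, virus-induced giant cell formation was examined microscopically.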

[3] = tested on: Vesicular stomatitis virus; experiment: Antiviral activity against Vesicular stomatitis virus infected in HEL cells assessed as inhibition of virus-induced cytopathic effect at <=100 uM; type: functional, organism-based
[4] = tested on: Moloney murine sarcoma virus; experiment: Antiviral activity against Moloney sarcoma virus replication infected in mouse […] cells assessed as virus-induced transformation of cells at <=100 uM measured on day 6 postinfection; type: functional, organism-based
Summary of the method: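 Murine C3H/3T3 embryo fibroblasts were grown to confluency and infected with Moloney murine sarcoma virus at 75 focus-forming units. Compound concentrations were then added, and virus-induced transformation was examined microscopically at day 6 postinfection.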

[5] = tested on: Mammalian orthoreovirus 3; experiment: Antiviral activity against Reovirus 3 infected in african green monkey Vero cells assessed as inhibition of virus-induced cytopathic effect at <=100 uM; type: functional, organism-based
Human betaherpesvirus 5 [6] = experiment: Antiviral activity against HCMV AD169 infected in HEL cells assessed as inhibition of virus-induced cytopathic effect at <=100 uM; type: functional, organism-based
Summary of the method: (§2)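 Confluent cell monolayers were inoculated with 100 CCID₅₀ of virus, and virus was adsorbed for 1 h. Residual virus was then removed and cells were incubated with serial compound concentrations ([…], ... µM). Cytopathicity was scored once it reached completion in untreated virus-infected control cultures.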

[7] = tested on: Respiratory syncytial virus; experiment: Antiviral activity against Respiratory syncytial virus infected in human HeLa cells assessed as inhibition of virus-induced cytopathic effect at <=100 uM; type: functional, organism-based; summary of the method: as §2
Human alphaherpesvirus 1 [8] = experiment: Antiviral activity against acyclovir-resistant […] kinase-deficient HSV1 KOS infected in HEL cells assessed as virus-induced cytopathic effect at <=100 uM; type: functional, organism-based
L1210 = experiment: Cytostatic activity against mouse L1210 cells at <=500 uM after 2 days by Coulter counting analysis; type: ADME, cell-based; conditions: l1210, 48 h
Summary of the method: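 Murine leukemia L1210 cells were seeded at 50000 cells per well with varying compound concentrations. Viable cell number was counted by Coulter counter after 2 days.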

Human respirovirus 3 = experiment: Antiviral activity against Parainfluenza virus type 3 infected in african green monkey Vero cells assessed as inhibition of virus-induced cytopathic effect at <=100 uM; type: functional, organism-based; summary of the method: as §2
Human alphaherpesvirus 1 [9] = experiment: Antiviral activity against HSV1 KOS infected in HEL cells assessed as virus-induced cytopathic effect at <=100 uM; type: functional, organism-based
Human alphaherpesvirus 2 = experiment: Antiviral activity against HSV2 strain G infected in HEL cells assessed as virus-induced cytopathic effect at <=100 uM; type: functional, organism-based
Human betaherpesvirus 5 [10] = experiment: Antiviral activity against HCMV Davis infected in HEL cells assessed as inhibition of virus-induced cytopathic effect at <=100 uM; type: functional, organism-based; summary of the method: as §2
Punta Toro virus = experiment: Antiviral activity against Punta Toro virus infected in african green monkey Vero cells assessed as inhibition of virus-induced cytopathic effect at <=100 uM; type: functional, organism-based; summary of the method: as §2
[11] = Cytostatic activity against human Molt4/C8 cells at <=500 uM after 3 days by Coulter counting analysis; type: ADME, cell-based; conditions: molt-4, 72 h
Summary of the method: (§3)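 Molt4/C8 or CEM lymphocytes were seeded at 75000 cells per well with varying compound concentrations. Viable cells were counted by Coulter counter after 3 days. CC₅₀ is the concentration inhibiting cell proliferation by 50%.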

Human alphaherpesvirus 3 [12] = experiment: Antiviral activity against thymidine kinase deficient Varicella zoster virus 07/1 infected in human HEL cells assessed as inhibition of virus-induced cytopathic effect at <=100 uM; type: functional, organism-based; summary of the method: as §2
[13] = tested on: Human immunodeficiency virus 2; experiment: Antiviral activity against HIV2 ROD replication in human CEM cells assessed as virus-induced giant cell formation at <=100 uM after 4 days; type: functional, organism-based; conditions: CCRF-CEM; summary of the method: as §1
Vaccinia virus = experiment: Antiviral activity against Vaccinia virus infected in HEL cells assessed as inhibition of virus-induced cytopathic effect at <=100 uM; type: functional, organism-based; conditions: Orthopoxvirus vaccinia
Human alphaherpesvirus 3 [14] = experiment: Antiviral activity against thymidine kinase expressing Varicella zoster virus Oka infected in human HEL cells assessed as inhibition of virus-induced cytopathic effect at <=100 uM; type: functional, organism-based; summary of the method: as §2
Sindbis virus = experiment: Antiviral activity against Sindbis virus infected in african green monkey Vero cells assessed as inhibition of virus-induced cytopathic effect at <=100 uM; type: functional, organism-based; summary of the method: as §2
Coxsackievirus B4 = experiment: Antiviral activity against Coxsackievirus B4 infected in human HeLa cells assessed as inhibition of virus-induced cytopathic effect at <=100 uM; type: functional, organism-based; summary of the method: as §2
CCRF-CEM = experiment: Cytostatic activity against human CEM cells at <=500 uM after 3 days by Coulter counting analysis; type: cell-based; conditions: 72 h; summary of the method: as §3

## C#CC1(O)C=CN([C@@H]2O[C@H](CO)[C@@H](O)[C@H]2O)C(=O)C1(F)F (stereo partly drawn)
[1]
  Activity: inactive
[2]
  Activity: inactive
[3]
  Activity: inactive
[4]
  Activity: inactive
[5]
  Activity: inactive
Human betaherpesvirus 5 [6]
  Activity: inactive
[7]
  Activity: inactive
Human alphaherpesvirus 1 [8]
  Activity: inactive
L1210
  Activity: Not Active
Human respirovirus 3
  Activity: inactive
Human alphaherpesvirus 1 [9]
  Activity: inactive
Human alphaherpesvirus 2
  Activity: inactive
Human betaherpesvirus 5 [10]
  Activity: inactive
Punta Toro virus
  Activity: inactive
[11]
  Activity: Not Active
Human alphaherpesvirus 3 [12]
  Activity: inactive
[13]
  Activity: inactive
Vaccinia virus
  Activity: inactive
Human alphaherpesvirus 3 [14]
  Activity: inactive
Sindbis virus
  Activity: inactive
Coxsackievirus B4
  Activity: inactive
CCRF-CEM
  Activity: Not Active

## O=C1N([C@@H]2O[C@H](CO)[C@@H](O)[C@H]2O)C=CC(O)(c2ccccc2)C1(F)F (stereo partly drawn)
[1]
  Activity: inactive
[2]
  Activity: inactive
[3]
  Activity: inactive
[4]
  Activity: inactive
[5]
  Activity: inactive
Human betaherpesvirus 5 [6]
  Activity: inactive
[7]
  Activity: inactive
Human alphaherpesvirus 1 [8]
  Activity: inactive
L1210
  Activity: Not Active
Human respirovirus 3
  Activity: inactive
Human alphaherpesvirus 1 [9]
  Activity: inactive
Human alphaherpesvirus 2
  Activity: inactive
Human betaherpesvirus 5 [10]
  Activity: inactive
Punta Toro virus
  Activity: inactive
[11]
  Activity: Not Active
Human alphaherpesvirus 3 [12]
  Activity: inactive
[13]
  Activity: inactive
Vaccinia virus
  Activity: inactive
Human alphaherpesvirus 3 [14]
  Activity: inactive
Sindbis virus
  Activity: inactive
Coxsackievirus B4
  Activity: inactive
CCRF-CEM
  Activity: Not Active

## CC1(O)C=CN([C@@H]2O[C@H](CO)[C@@H](O)[C@H]2O)C(=O)C1(F)F (stereo partly drawn)
[1]
  Activity: inactive
[2]
  Activity: inactive
[3]
  Activity: inactive
[4]
  Activity: inactive
[5]
  Activity: inactive
Human betaherpesvirus 5 [6]
  Activity: inactive
[7]
  Activity: inactive
Human alphaherpesvirus 1 [8]
  Activity: inactive
L1210
  Activity: Not Active
Human respirovirus 3
  Activity: inactive
Human alphaherpesvirus 1 [9]
  Activity: inactive
Human alphaherpesvirus 2
  Activity: inactive
Human betaherpesvirus 5 [10]
  Activity: inactive
Punta Toro virus
  Activity: inactive
[11]
  Activity: Not Active
Human alphaherpesvirus 3 [12]
  Activity: inactive
[13]
  Activity: inactive
Vaccinia virus
  Activity: inactive
Human alphaherpesvirus 3 [14]
  Activity: inactive
Sindbis virus
  Activity: inactive
Coxsackievirus B4
  Activity: inactive
CCRF-CEM
  Activity: Not Active

## NC(=O)Cc1ccn([C@H]2C[C@H](O)[C@@H](CO)O2)c(=O)c1F
[1]
  Activity: inactive
[2]
  Activity: inactive
[3]
  Activity: inactive
[4]
  Activity: inactive
[5]
  Activity: inactive
Human betaherpesvirus 5 [6]
  Activity: inactive
[7]
  Activity: inactive
Human alphaherpesvirus 1 [8]
  Activity: inactive
L1210
  Activity: Not Active
Human respirovirus 3
  Activity: inactive
Human alphaherpesvirus 1 [9]
  Activity: inactive
Human alphaherpesvirus 2
  Activity: inactive
Human betaherpesvirus 5 [10]
  Activity: inactive
Punta Toro virus
  Activity: inactive
[11]
  Activity: Not Active
Human alphaherpesvirus 3 [12]
  Activity: inactive
[13]
  Activity: inactive
Vaccinia virus
  Activity: inactive
Human alphaherpesvirus 3 [14]
  Activity: inactive
Sindbis virus
  Activity: inactive
Coxsackievirus B4
  Activity: inactive
CCRF-CEM
  Activity: Not Active

## CC1(O)C=CN([C@H]2C[C@H](O)[C@@H](CO)O2)C(=O)C1(F)F (stereo partly drawn)
[1]
  Activity: inactive
[2]
  Activity: inactive
[3]
  Activity: inactive
[4]
  Activity: inactive
[5]
  Activity: inactive
Human betaherpesvirus 5 [6]
  Activity: inactive
[7]
  Activity: inactive
Human alphaherpesvirus 1 [8]
  Activity: inactive
L1210
  Activity: Not Active
Human respirovirus 3
  Activity: inactive
Human alphaherpesvirus 1 [9]
  Activity: inactive
Human alphaherpesvirus 2
  Activity: inactive
Human betaherpesvirus 5 [10]
  Activity: inactive
Punta Toro virus
  Activity: inactive
[11]
  Activity: Not Active
Human alphaherpesvirus 3 [12]
  Activity: inactive
[13]
  Activity: inactive
Vaccinia virus
  Activity: inactive
Human alphaherpesvirus 3 [14]
  Activity: inactive
Sindbis virus
  Activity: inactive
Coxsackievirus B4
  Activity: inactive
CCRF-CEM
  Activity: Not Active

## NC(=O)Cc1ccn([C@@H]2O[C@H](CO)[C@@H](O)[C@@H]2O)c(=O)c1F
[1]
  Activity: inactive
[2]
  Activity: inactive
[3]
  Activity: inactive
[4]
  Activity: inactive
[5]
  Activity: inactive
Human betaherpesvirus 5 [6]
  Activity: inactive
[7]
  Activity: inactive
Human alphaherpesvirus 1 [8]
  Activity: inactive
L1210
  Activity: Not Active
Human respirovirus 3
  Activity: inactive
Human alphaherpesvirus 1 [9]
  Activity: inactive
Human alphaherpesvirus 2
  Activity: inactive
Human betaherpesvirus 5 [10]
  Activity: inactive
Punta Toro virus
  Activity: inactive
[11]
  Activity: Not Active
Human alphaherpesvirus 3 [12]
  Activity: inactive
[13]
  Activity: inactive
Vaccinia virus
  Activity: inactive
Human alphaherpesvirus 3 [14]
  Activity: inactive
Sindbis virus
  Activity: inactive
Coxsackievirus B4
  Activity: inactive
CCRF-CEM
  Activity: Not Active

## O=C1N([C@H]2C[C@H](O)[C@@H](CO)O2)C=CC(O)(c2ccccc2)C1(F)F (stereo partly drawn)
[1]
  Activity: inactive
[2]
  Activity: inactive
[3]
  Activity: inactive
[4]
  Activity: inactive
[5]
  Activity: inactive
Human betaherpesvirus 5 [6]
  Activity: inactive
[7]
  Activity: inactive
Human alphaherpesvirus 1 [8]
  Activity: inactive
L1210
  Activity: Not Active
Human respirovirus 3
  Activity: inactive
Human alphaherpesvirus 1 [9]
  Activity: inactive
Human alphaherpesvirus 2
  Activity: inactive
Human betaherpesvirus 5 [10]
  Activity: inactive
Punta Toro virus
  Activity: inactive
[11]
  Activity: Not Active
Human alphaherpesvirus 3 [12]
  Activity: inactive
[13]
  Activity: inactive
Vaccinia virus
  Activity: inactive
Human alphaherpesvirus 3 [14]
  Activity: inactive
Sindbis virus
  Activity: inactive
Coxsackievirus B4
  Activity: inactive
CCRF-CEM
  Activity: Not Active

## O=c1c(F)c(O)ccn1[C@@H]1O[C@H](CO)[C@@H](O)[C@@H]1O
[1]
  Activity: inactive
[2]
  Activity: inactive
[3]
  Activity: inactive
[4]
  Activity: inactive
[5]
  Activity: inactive
Human betaherpesvirus 5 [6]
  Activity: inactive
[7]
  Activity: inactive
Human alphaherpesvirus 1 [8]
  Activity: inactive
L1210
  Activity: Not Active
Human respirovirus 3
  Activity: inactive
Human alphaherpesvirus 1 [9]
  Activity: inactive
Human alphaherpesvirus 2
  Activity: inactive
Human betaherpesvirus 5 [10]
  Activity: inactive
Punta Toro virus
  Activity: inactive
[11]
  Activity: Not Active
Human alphaherpesvirus 3 [12]
  Activity: inactive
[13]
  Activity: inactive
Vaccinia virus
  Activity: inactive
Human alphaherpesvirus 3 [14]
  Activity: inactive
Sindbis virus
  Activity: inactive
Coxsackievirus B4
  Activity: inactive
CCRF-CEM
  Activity: Not Active

## C#CC1(O)C=CN([C@H]2C[C@H](O)[C@@H](CO)O2)C(=O)C1(F)F (stereo partly drawn)
[1]
  Activity: inactive
[2]
  Activity: inactive
[3]
  Activity: inactive
[4]
  Activity: inactive
[5]
  Activity: inactive
Human betaherpesvirus 5 [6]
  Activity: inactive
[7]
  Activity: inactive
Human alphaherpesvirus 1 [8]
  Activity: inactive
L1210
  Activity: Not Active
Human respirovirus 3
  Activity: inactive
Human alphaherpesvirus 1 [9]
  Activity: inactive
Human alphaherpesvirus 2
  Activity: inactive
Human betaherpesvirus 5 [10]
  Activity: inactive
Punta Toro virus
  Activity: inactive
[11]
  Activity: Not Active
Human alphaherpesvirus 3 [12]
  Activity: inactive
[13]
  Activity: inactive
Vaccinia virus
  Activity: inactive
Human alphaherpesvirus 3 [14]
  Activity: inactive
Sindbis virus
  Activity: inactive
Coxsackievirus B4
  Activity: inactive
CCRF-CEM
  Activity: Not Active
